SUMO1-SIM PPI – modulators of human SUMO1-mediated protein-protein interactions; SUMO1 binding to a labelled peptide, TR-FRET, 1 h; actives 0.33% (n = 360,000); inhibition, % at 20 µM; P63165; AID 602429; in the data active means inhibition above about 37%
STEP inh – blocks human striatal-enriched tyrosine phosphatase. P54829. recombinant STEP, OMFP fluorogenic substrate, fluorescence. inhibition, % at 20 µM. actives 0.25% (n = 360,000). AID 588621;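 active means inhibition at 20 µM, scaled per plate between control wells, above about 37%, limit read from the data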;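 further: 0% = DMSO with enzyme and substrate and 100% = substrate only without enzyme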
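System: isolated STEP enzyme; schedule: 20 min enzyme reaction at room temperature, protected from light; medium: Bis-Tris buffer pH 6.0, 2.5 mM DTT, 0.005% Tween 20; signal: fluorescence, 480/540 nm; dosing: single compound dose of 20 µM, 1% DMSO final; also added: OMFP substrate, 25 µM final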
Scp-1 inhibitor – blocks human Scp-1 phosphatase activity; Q9GZU7; Recombinant Scp1, phosphopeptide, malachite green phosphate absorbance; inhibition, % at 20 µM; actives 0.88% (n = 340,000);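 active means inhibition above about 50% at 20 µM, limit read from the data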;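 further: plate controls were DMSO wells with enzyme for no effect and wells lacking enzyme for full effect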
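System: truncated SCP-1 phosphatase (76-261aa); medium: Tris acetate buffer pH 5.5 with MgCl2 and Tween-20; incubation: 45 min room-temperature reaction, 5 min colour, 30 min stabiliser; compound: single 20 µM dose, 1% DMSO; reagent: Phosphorylated 17-residue peptide substrate; read-out: % inhibition at 20 µM; technique: colorimetric free-phosphate detection, absorbance 630 nm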
DNMT1 block – DNMT1 (human) enzyme inhibition | actives 0.83% (n = 360,000) | DNMT1 molecular beacon, Hinp1I cleavage, fluorescence | AID 588458 | P26358 | inhibition (reported as % activation of signal), % at 10 µM; in the data active means inhibition above about 50%
Target sequence (P26358 504-1616 limits assumed): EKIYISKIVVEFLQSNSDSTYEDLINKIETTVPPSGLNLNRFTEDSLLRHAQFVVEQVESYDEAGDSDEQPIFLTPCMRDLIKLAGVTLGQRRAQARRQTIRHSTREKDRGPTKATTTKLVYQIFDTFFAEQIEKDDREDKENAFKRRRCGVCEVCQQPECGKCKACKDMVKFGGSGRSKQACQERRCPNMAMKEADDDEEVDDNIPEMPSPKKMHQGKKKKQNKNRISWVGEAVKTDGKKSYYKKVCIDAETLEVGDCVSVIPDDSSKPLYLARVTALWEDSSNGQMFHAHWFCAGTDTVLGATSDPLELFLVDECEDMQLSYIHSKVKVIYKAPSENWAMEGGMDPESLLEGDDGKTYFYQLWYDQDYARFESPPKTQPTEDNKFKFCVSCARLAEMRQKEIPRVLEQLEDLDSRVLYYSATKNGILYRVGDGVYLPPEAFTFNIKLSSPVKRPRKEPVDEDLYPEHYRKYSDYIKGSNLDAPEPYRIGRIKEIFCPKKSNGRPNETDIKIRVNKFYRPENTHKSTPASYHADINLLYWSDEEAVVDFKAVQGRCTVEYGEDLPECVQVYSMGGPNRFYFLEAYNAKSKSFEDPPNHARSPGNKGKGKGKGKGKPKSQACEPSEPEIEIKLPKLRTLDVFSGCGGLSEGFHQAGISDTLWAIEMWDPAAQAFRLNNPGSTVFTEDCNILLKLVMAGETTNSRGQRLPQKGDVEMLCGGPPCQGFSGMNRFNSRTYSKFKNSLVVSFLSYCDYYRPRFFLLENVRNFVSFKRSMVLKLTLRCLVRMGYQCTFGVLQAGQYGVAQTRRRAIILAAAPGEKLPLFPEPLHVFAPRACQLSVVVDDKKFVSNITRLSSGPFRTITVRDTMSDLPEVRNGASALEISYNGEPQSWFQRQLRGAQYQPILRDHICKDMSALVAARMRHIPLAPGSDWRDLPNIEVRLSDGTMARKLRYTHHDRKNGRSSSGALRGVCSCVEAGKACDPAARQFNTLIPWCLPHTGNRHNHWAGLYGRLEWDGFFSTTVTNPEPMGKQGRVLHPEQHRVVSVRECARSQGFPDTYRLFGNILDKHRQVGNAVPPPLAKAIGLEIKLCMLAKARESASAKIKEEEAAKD
LMPTP inh – blocks human LMPTP phosphatase; actives 0.22% (n = 360,000); P24666; inhibition, % at 20 µM; recombinant LMPTP-A, OMFP fluorogenic substrate, fluorescence intensity;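 active means compounds that cut the enzyme signal by at least half of the control window in the single-dose screen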;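 further: plate controls were DMSO wells with enzyme plus substrate for no effect and substrate without enzyme for full effect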
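Test system – LMPTP-A phosphatase enzyme · Quantity – 0.625 nM LMPTP-A final · Reagent – OMFP substrate, 400 µM final · Dosing – one test concentration per compound, 20 µM, with 3% DMSO overall · Timing – 50 min enzyme reaction at room temperature, protected from light · Detection – fluorescence intensity · Controls – substrate-only low control, DMSO enzyme-plus-substrate high control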
Scp1 confirm – Scp-1 (human) inhibition, single-dose confirmed; actives 61% (n = 2,500); shares compounds with Scp-1 inhibitor; recombinant SCP-1 catalytic domain, phosphate release, malachite green absorbance; inhibition, % at 20 µM;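 further: plate controls were DMSO with enzyme for no effect and buffer wells lacking enzyme for full effect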
MG interference – interferes with malachite green readout, flagging false Scp-1 hits. Colorimetric interference counterscreen, malachite green absorbance 630 nm. shares compounds with Scp-1 inhibitor. apparent inhibition (interference), % at 20 µM. 2,500 tested, under 10 active;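 further: compounds added after enzyme reaction finished so only phosphate colour detection is probed; plate controls were DMSO wells with completed Scp-1 reaction for no effect and substrate wells lacking enzyme for full effect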
Scp-1 Tm shift – Scp-1 (human) binding by thermal shift | shares compounds with Scp-1 inhibitor | Recombinant SCP1, Sypro Orange thermal shift Tm | thermal shift relative to vanadate control, % at 40 µM | actives 25% (n = 1,500) | AID 540329;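 active means substances whose mean melting-temperature shift, as a percentage of the reference inhibitor's shift, reaches about 5.3%, limit read from the data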;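 further: 0% = Tm of DMSO wells and 100% = Tm with sodium orthovanadate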
Active calls of the source: *; x = not tested or not shown. Most compounds without a hit are left out; they make up all but 1.7% or so of the library.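 How the source made its calls, unless noted: active means inhibition of at least 30% at 20 µM; inactive means the rest.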

SMILES	SUMO1-SIM PPI	STEP inh	Scp-1 inhibitor	DNMT1 block	LMPTP inh	Scp1 confirm	MG interference	others
O=C1C=C(O)c2cccc(O)c2C1=O	0	2	50*	-4	4	43*	-5	Scp-1 Tm shift=12*
CC(=O)c1ccc(S(=O)(=O)N2CCNC(=O)C2)cc1	-1	2	-4	1	-1	x	x
CCN(CC)S(=O)(=O)c1cccc(NC(=O)COC(=O)c2[nH]c(C)c(C(C)=O)c2C)c1	3	-1	x	-7	0	x	x
O=C(O)CCCC(=O)Nc1ccc(Cl)cc1	13	0	-1	1	1	x	x
CC(/C=C/c1ccco1)=N\NC(=O)c1cccnc1	-6	-2	55*	-6	0	33*	-11	Scp-1 Tm shift=-16
Cn1c(C(C(=O)NCC2CCCO2)N(C(=O)Cn2nnc3ccccc32)C2CCCCC2)nc2ccccc21 (centres undefined)	3	-3	68*	2	0	-18	-15
CC1CCc2c(sc(NC(=O)c3ccc(Cn4cc([N+](=O)[O-])cn4)o3)c2C#N)C1 (centres undefined)	5	2	71*	42	5	61*	-22	Scp-1 Tm shift=6.4*
C=CCn1c(SCc2nc3ccccc3c(=O)[nH]2)nc2sc3c(c2c1=O)CCCC3	x	x	-11	x	x	x	x
COc1ccc(C(CNC(=O)c2oc3c(Cl)cccc3c2C)N2CCCC2)cc1 (centres undefined)	0	2	-6	-5	-8	x	x
Cc1ccc(-c2csc(C3=C(O)CN(NC(=O)c4ccc([N+](=O)[O-])cc4)C3=N)n2)cc1	-1	4	23	36	14	x	x
Cc1ccc(CC#N)c(-c2c(CC#N)ccc(C)c2C)c1C	-2	1	x	4	-1	x	x
Cc1nn(C)c(Cl)c1S(=O)(=O)N1CCC(CO)(CCc2ccccc2)CC1	1	2	81*	-6	-1	-14	-16
COCCN(C(=O)Cn1nnc2ccccc21)C(C(=O)NC1CCCCC1)c1ccc(OC)cc1OC (centres undefined)	-1	0	71*	11	1	48*	-5	Scp-1 Tm shift=-15
CCOC(=O)C1CCN(c2c(NCCCN3CCN(Cc4ccccc4)CC3)c(=O)c2=O)CC1	-4	0	-6	0	-3	x	x
COc1cc(NC(=O)c2ccccc2)c(OC)cc1NC(=O)Cc1ccc(C)cc1	9	2	0	0	2	x	x
O=C(CCCc1nc(-c2ccccc2)no1)NCc1cccnc1	0	3	70*	-12	1	7	-11
CCCn1cnc2c(sc3nc4c(cc32)CSC(C)(C)C4)c1=O	2	-2	23	-2	-1	x	x
COc1ccc(CNC(=O)Cn2cnc3c(=O)n(C)c(=O)n(C)c32)cc1	2	0	-6	1	-1	-7	-8
CCOc1ccccc1N1CCN(S(=O)(=O)c2ccc3c4c(cccc24)C(=O)N3)CC1	5	6	61*	32	8	50*	-8	Scp-1 Tm shift=5
O=C(CSc1nnc(Nc2ccccc2F)s1)NC(=O)CN1CCCC1=O	8	38	63*	45	12	57*	-8	Scp-1 Tm shift=-10
Cc1ccc2nc(/C(C#N)=C/c3ccc(-c4ccccc4C(=O)O)o3)[nH]c2c1	0	4	54*	21	5	47*	-13	Scp-1 Tm shift=7.3*
C[C@H](CO)N1C[C@H](C)[C@@H](CN(C)CC2CCCCC2)Oc2c(NS(=O)(=O)c3cn(C)cn3)cccc2C1=O	16	-2	59*	2	-2	8	-4
Cc1ccccc1-c1nn(-c2ccc(F)cc2F)cc1CNCCCN(C)C	-41	4	2	-1	-9	x	x
CCCc1nnc(NC(=O)C2CC(=O)N(C3CCCC3)C2)s1 (centres undefined)	1	-2	12	1	-1	x	x
COc1ccc(NS(=O)(=O)c2cccc(C(=O)NNC(=O)c3cccn3C)c2)cc1	2	-2	63*	29	2	65*	-10	Scp-1 Tm shift=6.8*
SMILES	SUMO1-SIM PPI	STEP inh	Scp-1 inhibitor	DNMT1 block	LMPTP inh	Scp1 confirm	MG interference	others
CCOc1ccccc1OCCCC(=O)NNC(=O)c1ccc(F)cc1	0	2	59*	-1	0	-12	-17
COc1ccccc1OCCn1c(SCC(=O)O)nc2ccccc21	2	3	62*	17	-2	50*	-8	Scp-1 Tm shift=-16
COc1ccc(NC(=O)CSc2nc(N)cc(=O)[nH]2)cc1S(=O)(=O)N1CCCCC1	3	-3	1	-3	-1	x	x
CC(=O)OCCCn1c(C)[n+](C)c2cc(Cl)c(Cl)cc21	-3	-4	73*	9	-1	-7	-11
CCC(=O)Nc1cccc(-c2nnc(SCC(=O)NCc3ccco3)n2C)c1	-1	0	98*	1	-3	6	-7
O=CN/N=C/c1c(O)ccc2ccccc12	-20	-5	-8	11	-2	x	x
O=C(Nc1ccc(F)c(Cl)c1)C1Cc2c(-c3ccco3)ccnc2O1 (centres undefined)	4	-2	x	2	-1	x	x
CC(=O)Oc1ccc(Cn2c(C)c(C(=O)NCc3cccc(C(F)(F)F)c3)sc2=O)cc1	0	-1	x	0	1	x	x
NC(=O)CSc1nnc(NC(=O)c2ccc(S(=O)(=O)N3CCCCC3)cc2)s1	8	0	0	3	1	x	x
C/C(=N/NC(=O)c1ccncc1)c1cc2ccc(O)cc2oc1=O	-26	-89	1	-7	-7	x	x
CNc1cnc(-c2ccccc2OC)cn1	-6	-2	x	-4	0	x	x
COc1cccc(CNc2nnnn2C)c1	-2	0	21	-1	-2	x	x
COc1ccccc1C(=O)Nc1c2c(nn1-c1cccc(C)c1C)CS(=O)(=O)C2	18	22	73*	4	-1	46*	-14	Scp-1 Tm shift=-12
COC(=O)C[C@H]1c2cc(C(F)(F)F)ccc2S(=O)(=O)N1Cc1ccc(OC)cc1	-2	-1	-14	-12	0	x	x
O=C(OCc1ccc([N+](=O)[O-])cc1)c1cnc(Cl)c(Cl)c1	-12	4	-7	3	1	x	x
O=C(Cn1c(Cn2c(-c3cnccn3)nc3ccccc32)nc2ccccc21)c1ccc(OC(F)(F)F)cc1	-3	x	x	x	0	x	x
